The values below come from ChEMBL document CHEMBL4431328, “Development of a Single-Chain Peptide Agonist of the Relaxin-3 Receptor Using Hydrocarbon Stapling” (J Med Chem, 2016).

In general, EC50 refers to the midpoint of the concentration-response curve. In general, Ki refers to the dissociation constant of the complex between target and ligand, obtained from inhibition or displacement.

Structures are written as SMILES. Calls of active or inactive are those of the source. The calls are words filed in the database; no cut-off is given here. Where a SMILES comes first, the peptide text is derived from it. Bridges are numbered along the chain shown (N, C = ends). [ ]: non-standard residue; d: D form. S5 = C=CCCC[C@](C)(N)C(=O)O

The target of series [1] is T1, Relaxin-3 receptor 1 (Homo sapiens, UniProt Q9NSD7).
T1 sequence (Q9NSD7 whole entry): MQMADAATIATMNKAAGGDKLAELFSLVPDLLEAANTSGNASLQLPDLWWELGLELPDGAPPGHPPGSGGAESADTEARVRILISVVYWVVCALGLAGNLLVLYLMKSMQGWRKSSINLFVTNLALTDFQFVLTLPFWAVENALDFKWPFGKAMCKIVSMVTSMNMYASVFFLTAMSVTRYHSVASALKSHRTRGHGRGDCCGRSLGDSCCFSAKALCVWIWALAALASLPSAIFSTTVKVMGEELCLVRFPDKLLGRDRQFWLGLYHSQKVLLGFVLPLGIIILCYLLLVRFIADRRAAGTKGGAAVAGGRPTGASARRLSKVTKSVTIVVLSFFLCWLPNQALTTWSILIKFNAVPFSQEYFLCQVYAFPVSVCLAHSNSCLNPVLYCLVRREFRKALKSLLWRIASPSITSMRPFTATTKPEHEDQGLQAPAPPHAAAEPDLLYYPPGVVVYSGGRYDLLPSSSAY
Kind of series: Agonist activity at human RXFP3 receptor expressed in CHOK1 cells assessed as ERK1/2 phosphorylation incubated for 5 mins by alphascreen surefire assay. The class given is cell-based.

A short description of series [2]: Toxicity in satiated Sprague-Dawley rat assessed as behavioral changes at 1 nmol, icv during early light phase measured after 1 hr post dose under home cage condition. Particulars: in vivo, icv_or_intrathecal.
Series [3] relates to Rattus norvegicus. Kind of series: Induction of food intake in satiated Sprague-Dawley rat at 1 nmol, icv during early light phase measured after 1 hr post dose. The class given is functional, organism-based.
Series [4] has as its target T1, Relaxin-3 receptor 1. Kind of series: Agonist activity at human RXFP3 receptor expressed in CHOK1 cells cotransfected with beta-galactosidase assessed as inhibition of forskolin-stimulated cAMP by beta-galactosidase reporter gene assay. The class given is functional, cell-based. On the technique in general: A reporter such as luciferase makes a cellular process visible.

Series [5] deals with T2, Relaxin-3 receptor 2 (Homo sapiens, UniProt Q8TDU9). In words: Agonist activity at human RXFP4 receptor expressed in CHOK1 cells cotransfected with beta-galactosidase assessed as inhibition of forskolin-stimulated cAMP by beta-galactosidase reporter gene assay. The class given is functional, cell-based.
The target in series [6] is T1, Relaxin-3 receptor 1. Kind of series: Displacement of Eu-H3/15 from human RXFP3 receptor expressed in CHOK1 cells by time-resolved fluorescent whole cell binding assay. Type of series: cell-based.
The target in series [7] is T3, Relaxin receptor 1 (Homo sapiens) (UniProt Q9HBX9).
T3 sequence (whole entry): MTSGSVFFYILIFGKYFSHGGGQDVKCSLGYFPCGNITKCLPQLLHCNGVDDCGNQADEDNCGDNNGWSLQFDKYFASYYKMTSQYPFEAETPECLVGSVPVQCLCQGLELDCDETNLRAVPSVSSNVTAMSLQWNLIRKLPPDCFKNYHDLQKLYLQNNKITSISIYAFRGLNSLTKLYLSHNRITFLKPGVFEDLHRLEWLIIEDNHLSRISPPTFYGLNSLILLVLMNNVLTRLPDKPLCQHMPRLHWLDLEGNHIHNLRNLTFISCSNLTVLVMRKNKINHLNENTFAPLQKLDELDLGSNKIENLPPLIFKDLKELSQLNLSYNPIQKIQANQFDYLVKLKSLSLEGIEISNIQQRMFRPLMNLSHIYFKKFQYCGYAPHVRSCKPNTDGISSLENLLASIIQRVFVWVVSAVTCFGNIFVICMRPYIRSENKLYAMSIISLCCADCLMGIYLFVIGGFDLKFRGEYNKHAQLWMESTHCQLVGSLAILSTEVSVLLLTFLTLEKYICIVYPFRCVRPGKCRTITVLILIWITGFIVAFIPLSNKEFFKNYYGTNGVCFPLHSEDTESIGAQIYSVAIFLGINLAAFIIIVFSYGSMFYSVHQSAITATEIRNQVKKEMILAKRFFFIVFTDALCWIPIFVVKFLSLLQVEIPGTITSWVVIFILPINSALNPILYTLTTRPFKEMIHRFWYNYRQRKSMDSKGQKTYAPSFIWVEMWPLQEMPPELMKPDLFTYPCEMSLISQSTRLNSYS
Kind of series: (§1) Agonist activity at RXFP1 receptor (unknown origin) expressed in HEK-293T cells cotransfected with beta-galactosidase assessed as cAMP activation by beta-galactosidase reporter gene assay. The class given is functional, cell-based. The procedure, abridged:
(§2)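 Tested for RXFP1 activation at concentrations up to 10 µM, alongside the […] as a reference.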

The subject of series [8] is Rattus norvegicus. Kind of series: Induction of water intake in satiated Sprague-Dawley rat at 1 nmol, icv during early light phase measured after 1 hr post dose. Type of series: functional, organism-based.
Series [9] concerns the target T3, Relaxin receptor 1 (Homo sapiens). Kind of series: Agonist activity at RXFP1 receptor (unknown origin) expressed in HEK-293T cells cotransfected with beta-galactosidase assessed as cAMP activation at 10 uM by beta-galactosidase reporter gene assay. The class given is functional, cell-based. The procedure, abridged:
as §2

Series [10] addresses T2, Relaxin-3 receptor 2. Kind of series: Displacement of Eu-INSL5 from human RXFP4 receptor expressed in CHOK1 cells by time-resolved fluorescent whole cell binding assay. The class given is cell-based.
For another series, the target named is T4, Relaxin receptor 1 (Homo sapiens, UniProt Q9HBX9).
T4 sequence (Q9HBX9 whole entry): T3 sequence (whole entry)
The series is described as §1. The class given is functional, cell-based. The procedure, abridged: as §2

T2 sequence (Q8TDU9 whole entry): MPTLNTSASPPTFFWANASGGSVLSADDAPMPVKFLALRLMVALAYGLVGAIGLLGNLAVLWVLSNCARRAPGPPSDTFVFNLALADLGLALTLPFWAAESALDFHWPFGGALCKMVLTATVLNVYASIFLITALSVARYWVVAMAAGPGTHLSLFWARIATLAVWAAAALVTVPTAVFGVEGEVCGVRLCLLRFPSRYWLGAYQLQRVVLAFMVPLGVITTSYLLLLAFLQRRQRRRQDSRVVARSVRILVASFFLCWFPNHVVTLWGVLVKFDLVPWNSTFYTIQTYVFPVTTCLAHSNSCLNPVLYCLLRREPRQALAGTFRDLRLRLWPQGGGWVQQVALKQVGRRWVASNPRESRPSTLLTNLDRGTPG

With `CC[C@H](C)[C@@H]1NC(=O)[C@H](Cc2ccccc2)NC(=O)[C@@](C)(NC(=O)[C@H](CCCNC(=N)N)NC(=O)CNC(=O)[C@H](CO)NC(C)=O)CCC/C=C/CCC[C@@](C)(C(=O)N[C@H](C(=O)N[C@H](C(=O)N[C@@H](Cc2ccccc2)C(=O)N[C@H](C(=O)N[C@@H](CO)C(=O)NCC(=O)NCC(=O)N[C@@H](CO)C(=O)N[C@@H](CCCNC(=N)N)C(=O)N[C@@H](Cc2c[nH]c3ccccc23)C(=O)O)[C@@H](C)O)[C@@H](C)CC)C(C)C)NC(=O)[C@H](CCCNC(=N)N)NC1=O` (Ac-SGR[S5]FIR[S5]VIFTSGGSRW-OH; staple (E) 4-8), the figures for the EC50 at Relaxin-3 receptor 1 [1], at Relaxin-3 receptor 1 [4] and at Relaxin-3 receptor 2 [5] were 0.12 nM, 3.31 nM and 112 nM, respectively. Moreover, the Activity result in series [2] was “Non-Toxic”. In addition, in the series with Rattus norvegicus [3], the result was Active. The values for the Ki at Relaxin-3 receptor 1 [6] and at Relaxin-3 receptor 2 [10] were 275 nM and 316 nM, respectively. In [7], the pEC50 result was “inactive”. In addition, the result (in the series on Rattus norvegicus [8]; in [9]) was inactive.

With `CC[C@H](C)[C@@H]1NC(=O)[C@H](Cc2ccccc2)NC(=O)[C@@](C)(NC(=O)[C@H](CCCNC(=N)N)NC(=O)CNC(=O)[C@H](CO)NC(=O)[C@H](CC(C)C)NC(=O)[C@H](CCCNC(=N)N)NC(C)=O)CCC/C=C/CCC[C@@](C)(C(=O)N[C@H](C(=O)N[C@H](C(=O)N[C@@H](Cc2ccccc2)C(=O)N[C@H](C(=O)N[C@@H](CO)C(=O)NCC(=O)NCC(=O)N[C@@H](CO)C(=O)N[C@@H](CCCNC(=N)N)C(=O)N[C@@H](Cc2c[nH]c3ccccc23)C(=O)O)[C@@H](C)O)[C@@H](C)CC)C(C)C)NC(=O)[C@H](CCCNC(=N)N)NC1=O` (Ac-RLSGR[S5]FIR[S5]VIFTSGGSRW-OH; staple (E) 6-10), the EC50 was 5.25 nM on Relaxin-3 receptor 1 [4], 120 nM at Relaxin-3 receptor 2 [5] and > 10000 nM on Relaxin receptor 1. The Ki on Relaxin-3 receptor 1 [6] was 107 nM; on Relaxin-3 receptor 2 [10], 123 nM. Moreover, the outcome in series [9] was inactive.

For `CC[C@H](C)[C@H](NC(=O)[C@H](Cc1ccccc1)NC(=O)[C@H](CCC(=O)O)NC(=O)[C@H](CCCNC(=N)N)NC(=O)CNC(=O)[C@H](CO)NC(C)=O)C(=O)N[C@@H](CCCNC(=N)N)C(=O)N[C@@H](C)C(=O)N[C@H](C(=O)N[C@H](C(=O)N[C@@H](Cc1ccccc1)C(=O)N[C@H](C(=O)N[C@@H](CO)C(=O)NCC(=O)NCC(=O)N[C@@H](CO)C(=O)N[C@@H](CCCNC(=N)N)C(=O)N[C@@H](Cc1c[nH]c2ccccc12)C(=O)O)[C@@H](C)O)[C@@H](C)CC)C(C)C` (Ac-SGREFIRAVIFTSGGSRW-OH), the EC50 is 8710 nM at Relaxin-3 receptor 1 [4], 2690 nM at Relaxin-3 receptor 2 [5] and > 10000 nM at Relaxin receptor 1. Also, the outcome in [9] was inactive. Besides, the Ki at Relaxin-3 receptor 2 [10] is > 10000 nM.

As for `CC[C@H](C)[C@H](NC(=O)[C@H](Cc1ccccc1)NC(=O)[C@H](CCC(=O)O)NC(=O)[C@H](CCCNC(=N)N)NC(=O)CNC(=O)[C@H](CO)NC(C)=O)C(=O)N[C@@H](CCCNC(=N)N)C(=O)N[C@@H](CCCCN)C(=O)N[C@H](C(=O)N[C@H](C(=O)N[C@@H](Cc1ccccc1)C(=O)N[C@H](C(=O)N[C@@H](CO)C(=O)NCC(=O)NCC(=O)N[C@@H](CO)C(=O)N[C@@H](CCCNC(=N)N)C(=O)N[C@@H](Cc1c[nH]c2ccccc12)C(=O)O)[C@@H](C)O)[C@@H](C)CC)C(C)C` (Ac-SGREFIRKVIFTSGGSRW-OH), the figures for the EC50 at Relaxin-3 receptor 1 [4], on Relaxin-3 receptor 2 [5] and at Relaxin receptor 1 were 4570 nM, 5890 nM and > 10000 nM, respectively. In addition, in [9], the result was inactive. Further, the Ki at Relaxin-3 receptor 2 [10] was > 10000 nM.
